# Test results published in PMC3846294 (Chemical research in toxicology, 2013).
# Like-named read-outs stand apart in the source and are kept apart here.
# Columns and labels:
# [1] = target: T1, hSULT2A1 (Homo sapiens, UniProt Q06520); experiment: Structural modification of hSULT2A1 by quinones, proteolytic digestion and LC/MS; conditions: 15 μM hSULT2A1 with 250 μM quinone, 1 h, pH 8.0, 25 °C
# T1 sequence (Q06520 1-285): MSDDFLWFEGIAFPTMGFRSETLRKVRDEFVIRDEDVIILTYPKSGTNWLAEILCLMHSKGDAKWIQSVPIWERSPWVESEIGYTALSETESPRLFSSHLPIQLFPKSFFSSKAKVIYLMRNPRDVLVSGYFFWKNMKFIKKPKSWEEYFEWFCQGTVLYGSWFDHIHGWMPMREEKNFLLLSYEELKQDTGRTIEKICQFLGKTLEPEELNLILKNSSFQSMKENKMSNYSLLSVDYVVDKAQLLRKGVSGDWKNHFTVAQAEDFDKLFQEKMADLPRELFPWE
# Outline: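 Recombinant hSULT2A1 was expressed in E. coli BL21(DE3), purified, and desalted of DTT into 50 mM Tris-HCl pH 8.0. 15 μg enzyme was reacted with quinone (17:1 molar ratio), then alkylated with 45 mM final 4-vinylpyridine for 1 h. Digestion used 0.6 μg trypsin with 10% v/v acetonitrile at 37 °C for 16 h, plus 1 μg Glu-C where needed. Peptides were analysed by LC/MS.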
# [2] = target: T1, hSULT2A1; experiment: Binding of PAP to quinone-pretreated hSULT2A1; conditions: in the absence of DHEA; pretreatment with 10 μM quinone
# Outline: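 Purified recombinant hSULT2A1 was expressed in E. coli BL21(DE3) and pretreated with test compound for 1 h at 25 °C. It was then placed at 15 nM final (dimer) in 0.25 M potassium phosphate, pH 7.4, without DHEA, 20 min before titration. PAP was added to 0.5–300 μM final at 37 °C. Intrinsic fluorescence (ex 290/em 347 nm) was read 10 s after each addition, dilution-corrected, in duplicate. Dissociation constants were derived.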
# [3] = target: T1, hSULT2A1; assay type: biochemical; conditions: 100-fold dilution, 0.5 μM DHEA (Figure 4)
# Outline: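 E. coli-expressed, purified hSULT2A1 was preincubated with test compound for 1 h at 25 °C, then diluted 100-fold into a standard assay containing 0.5 μM 3H-DHEA. The mixture was prewarmed at 37 °C for 2 min, and the reaction was started with 30 ng of enzyme. It ran for 3 or 4 min at 37 °C to keep initial velocity. Runs were in triplicate, mean ± SD, compared with untreated enzyme by paired two-tailed t test (p < 0.05).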
Molecule,Protein adducts at cysteines of hSULT2A1 [1],Binding of PAP to the pretreated enzyme [2],Catalytic activity of hSULT2A1 following preincubation with PBQ ([3]; PBQ 0.5 μM or 1.0 μM),Catalytic activity of hSULT2A1 following preincubation with PBQ ([3]; PBQ 5.0 μM or higher)
"4′-chlorophenyl-2,5-benzoquinone [4′-Cl-BQ]",protein adducts were observed at Cys55 and Cys199,no detectable binding of PAP,,
"O=C1C=CC(=O)C(c2ccccc2Cl)=C1 [2′-Cl-BQ, 2′-chlorophenyl-2,5-benzoquinone]",protein adducts were observed at Cys55 and Cys199,no detectable binding of PAP,,
"O=C1C=C(Cl)C(=O)C(c2ccc(Cl)cc2)=C1Cl [3,6,4′-triCl-BQ, 4′-chlorophenyl-3,6-dichloro-2,5-benzoquinone]",a dichlorinated adduct was found in the digested peptides containing Cys55 and Cys199,,,
"O=C1C=CC(=O)C(c2ccccc2)=C1 [PBQ, phenyl-2,5-benzoquinone]",protein adducts were observed at Cys55 and Cys199,,increase in the catalytic activity,decreases in catalytic activity
